Test results from ChEMBL document CHEMBL2169799, “Synthesis and characterization of a novel prostate cancer-targeted phosphatidylinositol-3-kinase inhibitor prodrug” (J Med Chem, 2012).
The source made the active and inactive calls. The calls are words filed in the database; no cut-off is given here. *1 amine or outer side, *2 acyl side, *3 side chain or, on linkers, in order; H or OH if unused. Where a SMILES comes first, the peptide text is derived from it. The star is where a group is joined. X1 = O=c1cc(N2CCOCC2)oc2c(-c3ccc(CO*)cc3)cccc12; Morpholide = C1CN(*)CCO1; CO = O=C([*:1])[*:2]

Columns and labels:
[1] = system: BT-549; assay: Inhibition of PI3 kinase in human BT549 cells assessed as reduction of p-Akt T308 level after 30 mins by Western blotting; assay type: cell-based
[2] = system: C4-2; assay: Inhibition of PI3 kinase in human C4-2 cells assessed as complete reduction of p-Akt T308 level at 30 µM after 30 mins by Western blotting; assay type: cell-based
[3] = system: C4-2; assay: Inhibition of PI3 kinase in human C4-2 cells assessed as reduction of p-Akt T308 level after 30 mins by Western blotting; assay type: cell-based
[4] = system: BT-549; assay: Inhibition of PI3 kinase in human BT549 cells assessed as complete reduction of p-Akt T308 level at 30 µM after 30 mins by Western blotting; assay type: cell-based
[5] = Prodrug activation in medium conditioned with human C4-2 cells assessed as concentration of 4-(2-morpholino-4-oxo-4H-chromen-8-yl) benzyl-2-amino-4-methylpentanoate at 30 uM from 30 mins to 6 hrs by LC-ESI-MS analysis; assay type: cell-based; details: c4-2, 30 µM
How it was run: (§1)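 Serum-free C4-2 or BT-549 cultures given compound, PBS control; media sampled at 30 min, 3 and 6 h. Released drug quantified by C18 UHPLC (water/methanol, 0.1% formic acid gradient) with positive ESI high-resolution Orbitrap MS at mass 496.2569, against standard curve; means ± SEM, n=3.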

[6] = system: BT-549; assay: Inhibition of PI3 kinase in human BT549 cells exposed to BT549 cells conditioned medium pre-incubated with compound for 6 hrs assessed as reduction of p-Akt T308 level by Western blotting; assay type: cell-based
How it was run: (§2)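 Compound incubated 6 h at 37 °C, 5% CO2 in serum-free medium on C4-2 or BT-549 cells; medium then transferred to BT-549 cells for 3 h, PBS control; p-Akt T308 by Western blot.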

[7] = system: BT-549; assay: Inhibition of PI3 kinase in human BT549 cells exposed to C4-2 cells conditioned medium pre-incubated with compound for 6 hrs assessed as reduction of p-Akt T308 level by Western blotting; assay type: cell-based; how it was run: as §2
[8] = system: C4-2; assay: Inhibition of PI3 kinase in human C4-2 cells assessed as reduction of p-Akt T308 level at 30 uM by Western blotting; assay type: cell-based; details: TDE = time-dependent effect
[9] = Prodrug activation in medium conditioned with human BT549 cells assessed as concentration of 4-(2-morpholino-4-oxo-4H-chromen-8-yl) benzyl-2-amino-4-methylpentanoate at 30 uM from 30 mins to 6 hrs by LC-ESI-MS analysis; assay type: cell-based; details: bt-549, 30 µM; how it was run: as §1
[10] = system: BT-549; assay: Inhibition of PI3 kinase in human BT549 cells exposed to 10 uM compound pre-incubated in absence of PSA for 6 hrs assessed as reduction of p-Akt T308 levels after 30 mins by Western blotting; assay type: cell-based
How it was run: (§3)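 Compound pre-incubated 6 h at 37 °C in 50 mM Tris-HCl, 0.1 M NaCl, pH 7.8 with purified active human semen PSA (0–104 ng/mL), then added to BT-549 cells for 30 min, DMSO control; p-Akt T308 Western blot, three independent experiments.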

[11] = system: BT-549; assay: Inhibition of PI3 kinase in human BT549 cells exposed to 10 uM compound pre-incubated with 0.5 to 10^4 ng/mL PSA for 6 hrs assessed as reduction of p-Akt T308 levels after 30 mins by Western blotting; assay type: cell-based; how it was run: as §3
[12] = system: LNCaP C4-2; assay: Induction of apoptosis in human C4-2 cells expressing Luc-BAD assessed as increase in cleavage of PARP at 3 to 50 uM after 6 hrs by Western blotting; assay type: functional, cell-based
How it was run: (§4)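 C4-2LucBAD cells seeded 4×10^5 per 6 cm dish, grown 48 h in RPMI 1640/10% FBS to ~80% confluence, then serum-free 18 h; treated 6 h (DMSO control). Caspase 3 fluorescence read every 15 min for 1 h, arbitrary units, means ± SEM, n=2; cleaved PARP (89 kDa) by Western blot of same samples.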

[13] = system: C4-2; assay: Inhibition of PI3 kinase in human C4-2 cells expressing Luc-BAD assessed as reduction of p-Akt T308 level after 3 hrs by Western blotting; assay type: cell-based
How it was run: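 Serum-free C4-2LucBAD cells (18 h starvation, RPMI 1640 base) dosed over a concentration range for 3 h, PBS control; p-Akt T308 immunoblot of lysates.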

[14] = system: LNCaP; assay: Inhibition of PI3 kinase in human LNCaP cells assessed as reduction of p-Akt T308 level after 3 hrs by Western blotting; assay type: cell-based
How it was run: (§5)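 Cells at ~80% confluence (48 h after seeding 4×10^5 per 6 cm dish), kept serum-free (LNCaP in T-Medium with 2.5% FBS; U-87 MG in DMEM) and dosed over a concentration range for 3 h, PBS control; p-Akt T308 by Western blot, three independent experiments.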

[15] = system: C4-2; assay: Inhibition of PI3 kinase in human C4-2 cells assessed as reduction of p-Akt T308 level after 3 hrs by Western blotting; assay type: cell-based
[16] = system: LNCaP C4-2; assay: Induction of apoptosis in human C4-2 cells expressing Luc-BAD assessed as increase in caspase activity at 3 to 50 uM after 6 hrs by Caspase 3 assay; assay type: functional, cell-based; how it was run: as §4
[17] = system: BT-549; assay: Inhibition of PI3 kinase in human BT549 cells assessed as reduction of p-Akt T308 level after 3 hrs by Western blotting; assay type: cell-based; how it was run: as §5
[18] = system: U-87; assay: Inhibition of PI3 kinase in human U-87 cells assessed as reduction of p-Akt T308 level after 3 hrs by Western blotting; assay type: cell-based; how it was run: as §5
[19] = system: BT-549; assay: Inhibition of PI3 kinase in human BT549 cells assessed as reduction of p-Akt T308 level at 30 uM after 30 mins to 6 hrs by Western blotting; assay type: cell-based
How it was run: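 Serum-free BT-549 cells (RPMI 1640, 10% FBS, insulin during growth) exposed from 30 min to 6 h, PBS control; p-Akt T308 Western blot of cleared lysates, representative of three independent experiments.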

Drug metabolism [5]	Drug metabolism [9]	Structure (SMILES)	inhibition [1]	inhibition [2]	inhibition [3]	inhibition [4]	inhibition [6]	inhibition [7]	inhibition [8]	inhibition [10]	inhibition [11]	Activity [12]	inhibition [13]	inhibition [14]	inhibition [15]	Activity [16]	inhibition [17]	inhibition [18]	inhibition [19]
–	–	CC(C)C[C@H](N)C(=O)OCc1ccc(-c2cccc3c(=O)cc(N4CCOCC4)oc23)cc1	Dose-dependent effect	Active	Dose-dependent effect	Active	–	–	–	–	–	–	–	–	–	–	–	–	–
Active	Not Active	CC(C)C[C@H](NC(=O)[C@H](CCCCN)NC(=O)[C@H](CO)NC(=O)[C@H](CO)NC(=O)[C@H](Cc1cnc[nH]1)NC(=O)[C@H](CCC(=O)O)NC(=O)[C@H](CC(C)C)NC(=O)N1CCOCC1)C(=O)N[C@@H](CCC(N)=O)C(=O)N[C@@H](CC(C)C)C(=O)OCc1ccc(-c2cccc3c(=O)cc(N4CCOCC4)oc23)cc1 ({Morpholide-CO}-LEHSSKLQL-X1)	–	–	–	–	inactive	Active	tde	inactive	Active	Active	Dose-dependent effect	Dose-dependent effect	Dose-dependent effect	Active	inactive	inactive	inactive
